{"source": "ChEMBL document CHEMBL3232887", "about": "“Propargyl-linked antifolates are dual inhibitors of Candida albicans and Candida glabrata” (J Med Chem, 2014)", "key": {"[1]": {"test": "Inhibition of Candida glabrata DHFR using dihydrofolate as substrate preincubated for 5 mins followed by substrate addition in presence of NADPH", "parameters": "species or system Nakaseomyces glabratus", "outline": "(§1)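 Racemic inhibitor from DMSO stock (<2% DMSO in assay) was preincubated 5 min with enzyme and 100 μM NADPH. NADPH consumption was followed at 340 nm for 1 min at 25 °C, in triplicate.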"}, "Nakaseomyces glabratus": {"tested_on": "Nakaseomyces glabratus", "test": "Antifungal activity against Candida glabrata NCCLS84 after 24 hrs by Alamar Blue assay", "details": "NCCLS84, 24 h"}, "Candida albicans [2]": {"tested_on": "Candida albicans", "test": "Antifungal activity against Candida albicans after 24 hrs by assay in presence of 0.01% Triton X-100"}, "[3]": {"test": "Kinetic solubility of the compound in water after 30 mins by HPLC analysis", "type": "physicochemical", "details": "read-out: Kinetic_solubility"}, "Candida albicans [4]": {"tested_on": "Candida albicans", "test": "Antifungal activity against Candida albicans NCCLS84 after 24 hrs by XTT assay", "type": "functional", "details": "SC5314, 24 h, in the assay text read “SC5314” for “NCCLS84”"}, "[5]": {"test": "Selectivity ratio of IC50 for human DHFR to IC50 for Candida glabrata DHFR"}, "[6]": {"test": "Selectivity ratio of IC50 for human DHFR to IC50 for Candida albicans DHFR"}, "Dihydrofolate reductase [7]": {"target": "T1, Dihydrofolate reductase (Candida albicans, UniProt P22906)", "T1 sequence (P22906 whole entry)": "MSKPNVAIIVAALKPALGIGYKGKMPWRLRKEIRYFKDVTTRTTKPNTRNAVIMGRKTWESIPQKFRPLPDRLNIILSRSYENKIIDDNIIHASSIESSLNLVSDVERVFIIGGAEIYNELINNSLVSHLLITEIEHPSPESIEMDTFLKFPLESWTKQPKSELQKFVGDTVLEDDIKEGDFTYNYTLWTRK", "test": "Inhibition of Candida albicans DHFR using dihydrofolate as substrate preincubated for 5 mins followed by substrate addition in presence of NADPH", "outline": "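Consumption of NADPH followed at 340 nm for 1 min at 25 °C. Buffer: 20 mM TES pH 7.0, 50 mM KCl, 10 mM 2-mercaptoethanol, 0.5 mM EDTA, 1 mg/mL BSA. Saturating 100 μM NADPH and 100 μM dihydrofolate, limiting enzyme. Racemic inhibitor was added from DMSO stocks at under 2% DMSO final. Triplicate runs.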"}, "Dihydrofolate reductase [8]": {"target": "T2, Dihydrofolate reductase (Homo sapiens, UniProt P00374)", "T2 sequence (P00374 whole entry)": "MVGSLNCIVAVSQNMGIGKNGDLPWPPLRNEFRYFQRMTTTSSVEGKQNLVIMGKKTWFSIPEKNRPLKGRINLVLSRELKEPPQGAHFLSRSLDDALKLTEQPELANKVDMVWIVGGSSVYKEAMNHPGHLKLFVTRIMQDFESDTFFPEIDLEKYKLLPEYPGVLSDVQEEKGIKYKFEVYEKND", "test": "Inhibition of human DHFR using dihydrofolate as substrate preincubated for 5 mins followed by substrate addition in presence of NADPH", "outline": "as §1"}, "MCF10": {"tested_on": "MCF10", "test": "Cytotoxicity against human MCF10 cells", "type": "cell-based"}, "Candida albicans [9]": {"tested_on": "Candida albicans", "test": "Antifungal activity against Candida albicans after 24 hrs by assay"}, "[10]": {"test": "Kinetic solubility of the compound in water after 30 mins by HPLC analysis in presence of 0.02% HPMC", "type": "physicochemical", "details": "water with 0.02% HPMC; read-out: Kinetic_solubility"}, "Candida albicans [11]": {"tested_on": "Candida albicans", "test": "Antifungal activity against Candida albicans NCCLS84 at 100 ug/ml after 24 hrs by XTT assay", "type": "functional, organism-based"}}, "note": "Calls of active or inactive are those of the source. The rule behind the calls is not given here."}
{"smiles": "CCc1nc(N)nc(N)c1C#CC(C)c1ccc(-c2ccc(C)cc2)nc1", "note": "(stereo unspecified)", "values": [{"measurement": "IC50", "setting": "[1]", "value": 27, "unit": "nM"}, {"measurement": "MIC", "setting": "Nakaseomyces glabratus", "value": 0.2, "unit": "µg/mL"}, {"measurement": "Activity", "setting": "Candida albicans [2]", "value": "Active"}, {"measurement": "solubility kinetic at 0.5 h", "setting": "[3]", "value": 15, "unit": "µg/mL"}, {"measurement": "MIC", "setting": "Candida albicans [4]", "value": 0.39, "unit": "µg/mL"}]}
{"smiles": "CCc1nc(N)nc(N)c1C#CC(C)c1ccc(-c2ccc(C)cc2)cc1OC", "note": "(stereo unspecified)", "values": [{"measurement": "IC50", "setting": "[1]", "value": 22, "unit": "nM"}, {"measurement": "MIC", "setting": "Nakaseomyces glabratus", "value": 1.6, "unit": "µg/mL"}, {"measurement": "Ratio IC50", "setting": "[5]", "value": 9}, {"measurement": "Ratio IC50", "setting": "[6]", "value": 4}, {"measurement": "IC50", "setting": "Dihydrofolate reductase [7]", "value": 48, "unit": "nM"}, {"measurement": "IC50", "setting": "Dihydrofolate reductase [8]", "value": 208, "unit": "nM"}, {"measurement": "MIC", "setting": "Candida albicans [4]", "value": 3.1, "unit": "µg/mL"}]}
{"smiles": "CCc1nc(N)nc(N)c1C#CC(C)c1cnc(-c2ccccc2)nc1", "note": "(stereo unspecified)", "values": [{"measurement": "IC50", "setting": "[1]", "value": 22, "unit": "nM"}, {"measurement": "MIC", "setting": "Nakaseomyces glabratus", "value": 0.78, "unit": "µg/mL"}, {"measurement": "IC50", "setting": "MCF10", "value": 216000, "unit": "nM"}, {"measurement": "solubility kinetic at 0.5 h", "setting": "[3]", "value": 60, "unit": "µg/mL"}, {"measurement": "MIC", "setting": "Candida albicans [4]", "value": 0.19, "unit": "µg/mL"}]}
{"smiles": "CCc1nc(N)nc(N)c1C#CC(C)c1ccc(-c2ccccc2)cc1", "note": "(stereo unspecified)", "values": [{"measurement": "IC50", "setting": "[1]", "value": 6, "unit": "nM"}, {"measurement": "MIC", "setting": "Nakaseomyces glabratus", "value": 3.1, "unit": "µg/mL"}, {"measurement": "IC50", "setting": "Dihydrofolate reductase [7]", "value": 23, "unit": "nM"}, {"measurement": "IC50", "setting": "Dihydrofolate reductase [8]", "value": 174, "unit": "nM"}, {"measurement": "IC50", "setting": "MCF10", "value": 505000, "unit": "nM"}, {"measurement": "MIC", "setting": "Candida albicans [4]", "value": 7.5, "unit": "µg/mL"}]}
{"smiles": "CCc1nc(N)nc(N)c1C#CC(C)c1ccc(-c2ccccc2)cc1OC", "note": "(stereo unspecified)", "values": [{"measurement": "IC50", "setting": "[1]", "value": 31, "unit": "nM"}, {"measurement": "MIC", "setting": "Nakaseomyces glabratus", "value": 1.6, "unit": "µg/mL"}, {"measurement": "Ratio IC50", "setting": "[5]", "value": 6}, {"measurement": "Ratio IC50", "setting": "[6]", "value": 4}, {"measurement": "IC50", "setting": "Dihydrofolate reductase [7]", "value": 49, "unit": "nM"}, {"measurement": "IC50", "setting": "Dihydrofolate reductase [8]", "value": 172, "unit": "nM"}, {"measurement": "MIC", "setting": "Candida albicans [4]", "value": 6.3, "unit": "µg/mL"}]}
{"smiles": "CCc1nc(N)nc(N)c1C#CC(C)c1ccc(-c2ccncc2)cc1OC", "note": "(stereo unspecified)", "values": [{"measurement": "IC50", "setting": "[1]", "value": 19, "unit": "nM"}, {"measurement": "MIC", "setting": "Nakaseomyces glabratus", "value": 0.78, "unit": "µg/mL"}, {"measurement": "IC50", "setting": "Dihydrofolate reductase [7]", "value": 33, "unit": "nM"}, {"measurement": "IC50", "setting": "Dihydrofolate reductase [8]", "value": 127, "unit": "nM"}, {"measurement": "IC50", "setting": "MCF10", "value": 216000, "unit": "nM"}, {"measurement": "MIC", "setting": "Candida albicans [4]", "value": 25, "unit": "µg/mL"}]}
{"smiles": "CCc1nc(N)nc(N)c1C#CC(C)c1ccc(-c2ccc(C(=O)OC)cc2)cc1OC", "note": "(stereo unspecified)", "values": [{"measurement": "IC50", "setting": "MCF10", "value": 96000, "unit": "nM"}]}
{"smiles": "COc1cc(-c2ccccc2)cc(C(C)C#Cc2c(C)nc(N)nc2N)c1", "note": "(stereo unspecified)", "values": [{"measurement": "IC50", "setting": "[1]", "value": 7.3, "unit": "nM"}, {"measurement": "MIC", "setting": "Candida albicans [4]", "value": 23, "unit": "µg/mL"}]}
{"smiles": "CCc1nc(N)nc(N)c1C#CC(C)c1ccc(-c2ccc(OC(N)=O)cc2)cc1OC", "note": "(stereo unspecified)", "values": [{"measurement": "MIC", "setting": "Candida albicans [9]", "value": "inactive"}]}
{"smiles": "CCc1nc(N)nc(N)c1C#CC(C)c1ccc(-c2ccc(N(C)C)cc2)cc1OC", "note": "(stereo unspecified)", "values": [{"measurement": "MIC", "setting": "Candida albicans [9]", "value": "inactive"}]}
{"smiles": "COc1cc(C(C)C#Cc2c(C)nc(N)nc2N)c(OC)cc1-c1ccccc1", "note": "(stereo unspecified)", "values": [{"measurement": "IC50", "setting": "[1]", "value": 8.2, "unit": "nM"}, {"measurement": "MIC", "setting": "Nakaseomyces glabratus", "value": 1.6, "unit": "µg/mL"}, {"measurement": "IC50", "setting": "Dihydrofolate reductase [7]", "value": 36, "unit": "nM"}, {"measurement": "IC50", "setting": "Dihydrofolate reductase [8]", "value": 314, "unit": "nM"}, {"measurement": "MIC", "setting": "Candida albicans [4]", "value": 3.1, "unit": "µg/mL"}]}
{"smiles": "COc1cc(-c2ccccc2)ccc1C(C)C#Cc1c(C)nc(N)nc1N", "note": "(stereo unspecified)", "values": [{"measurement": "MIC", "setting": "Nakaseomyces glabratus", "value": 0.39, "unit": "µg/mL"}, {"measurement": "IC50", "setting": "Dihydrofolate reductase [7]", "value": 20, "unit": "nM"}, {"measurement": "IC50", "setting": "Dihydrofolate reductase [8]", "value": 340, "unit": "nM"}, {"measurement": "IC50", "setting": "MCF10", "value": 74000, "unit": "nM"}, {"measurement": "MIC", "setting": "Candida albicans [4]", "value": 1.6, "unit": "µg/mL"}, {"measurement": "solubility kinetic at 0.5 h", "setting": "[10]", "value": 25, "unit": "µg/mL"}]}
{"smiles": "CCc1nc(N)nc(N)c1C#CC(C)c1ccc(-c2ccc(O)cc2)cc1OC", "note": "(stereo unspecified)", "values": [{"measurement": "Activity", "setting": "Candida albicans [11]", "value": "inactive"}, {"measurement": "IC50", "setting": "MCF10", "value": 148000, "unit": "nM"}]}
{"smiles": "CCc1nc(N)nc(N)c1C#CC(C)c1cc(OC)cc(-c2ccncc2)c1", "note": "(stereo unspecified)", "values": [{"measurement": "MIC", "setting": "Nakaseomyces glabratus", "value": 1.3, "unit": "µg/mL"}, {"measurement": "MIC", "setting": "Candida albicans [2]", "value": 6.25, "unit": "µg/mL"}, {"measurement": "MIC", "setting": "Candida albicans [4]", "value": 25, "unit": "µg/mL"}]}
{"smiles": "CCc1nc(N)nc(N)c1C#CC(C)c1ccc(-c2ccc(C#N)cc2)cc1OC", "note": "(stereo unspecified)", "values": [{"measurement": "IC50", "setting": "MCF10", "value": 50000, "unit": "nM"}]}
{"smiles": "CCc1nc(N)nc(N)c1C#CC(C)c1ccc(-c2ccccc2)nc1", "note": "(stereo unspecified)", "values": [{"measurement": "IC50", "setting": "[1]", "value": 23, "unit": "nM"}, {"measurement": "MIC", "setting": "Nakaseomyces glabratus", "value": 0.78, "unit": "µg/mL"}, {"measurement": "IC50", "setting": "MCF10", "value": 148000, "unit": "nM"}, {"measurement": "solubility kinetic at 0.5 h", "setting": "[3]", "value": 20, "unit": "µg/mL"}, {"measurement": "MIC", "setting": "Candida albicans [4]", "value": 0.39, "unit": "µg/mL"}]}
{"smiles": "CCc1nc(N)nc(N)c1C#CC(C)c1ccc(-c2ccc(F)cc2)cc1OC", "note": "(stereo unspecified)", "values": [{"measurement": "MIC", "setting": "Nakaseomyces glabratus", "value": 7.5, "unit": "µg/mL"}, {"measurement": "IC50", "setting": "Dihydrofolate reductase [7]", "value": 43, "unit": "nM"}, {"measurement": "IC50", "setting": "Dihydrofolate reductase [8]", "value": 148, "unit": "nM"}, {"measurement": "IC50", "setting": "MCF10", "value": 60000, "unit": "nM"}, {"measurement": "MIC", "setting": "Candida albicans [4]", "value": 1.8, "unit": "µg/mL"}]}
{"smiles": "COc1cc(C(C)C#Cc2c(C)nc(N)nc2N)ccc1-c1ccccc1", "note": "(stereo unspecified)", "values": [{"measurement": "MIC", "setting": "Nakaseomyces glabratus", "value": 0.78, "unit": "µg/mL"}, {"measurement": "IC50", "setting": "MCF10", "value": 80000, "unit": "nM"}, {"measurement": "MIC", "setting": "Candida albicans [4]", "value": 6.25, "unit": "µg/mL"}]}
